Screening data: PubChem, Johns Hopkins Ion Channel Center
Compounds with a hit are over-represented: about 3.5% of the library has one in this group of screens.
MrgX1 allo act: positive allosteric modulators of MrgX1, primary screen, HEK293 cells, Fluo-4 calcium flux; Mas-related G-protein coupled receptor member X1 (Homo sapiens), Q96LB2; FDSS; active compounds read high; B-score at 10 µM; 310,000 tested, 0.63% active;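 active means plate-corrected calcium response at least 3 library SD above typical, normal starting fluorescence, not activating the receptor alone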;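 further: compound read alongside a low EC10 to EC30 dose of BAM8-22 agonist; peak minus trough fluorescence over baseline measured at the second addition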
RGS4 inh: RGS4 inhibitors, primary screen, cell-based, HEK293 M3R inducible RGS4, calcium flux; Regulator of G-protein signaling 4 (Homo sapiens), P49798; Fluo-4 calcium flux; active compounds read high; triggered by carbachol at its EC20; B-score at 10 µM; 310,000 tested, 0.45% active;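 active means B-score, a plate-corrected calcium signal, over three deviations above library mean, with baseline fluorescence within five deviations of library mean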;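 further: RGS4 expression induced by doxycycline in cells with stable M3 receptor; B-score is computed from the integrated fluorescence ratio over baseline after carbachol; higher B-score means a larger calcium signal and so more RGS4 inhibition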
Target sequence (P49798 whole entry, looked up): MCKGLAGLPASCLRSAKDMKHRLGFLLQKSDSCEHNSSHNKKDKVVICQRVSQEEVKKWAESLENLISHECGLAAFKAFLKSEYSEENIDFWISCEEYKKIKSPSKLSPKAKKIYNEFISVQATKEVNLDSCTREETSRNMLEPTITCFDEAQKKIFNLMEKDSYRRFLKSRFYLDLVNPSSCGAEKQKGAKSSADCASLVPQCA
MrgX1 antagonist: antagonists of human MrgX1 receptor, primary screen, HEK293 cells, Fluo-4 calcium flux | Mas-related G-protein coupled receptor member X1 (Homo sapiens), Q96LB2 | BAM8-22 antagonism; active compounds read low | B-score at 10 µM | 310,000 tested, 1.3% active;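 active means calcium-response B-score plate-corrected more than 3 library SD below zero, starting fluorescence within 5 deviations, no agonist response on first addition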;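 further: peak minus trough fluorescence over baseline after final BAM8-22 challenge near maximal dose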
RGS4 act: RGS4 potentiators or activators, primary screen, cell-based, HEK293 M3R inducible RGS4, calcium flux | carbachol calcium flux Fluo4; active compounds read low | B-score at 10 µM | 310,000 tested, 0.92% active;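 active means B-score of the integrated calcium signal more than 4 SD below the library mean, with starting fluorescence not abnormally high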;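 further: negative B-score means reduced calcium response which marks RGS4 activation or potentiation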
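test system = M3R-expressing HEK293 line, RGS4 induced by doxycycline | probe or stimulus = carbachol at ECmax as muscarinic agonist stimulus | timing = dye loading 30 min 37 °C, buffer rest 30 min RT | signal = calcium dye Fluo4 fluorescence | evaluation = B score from integrated fluorescence ratio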
MrgX1 agonist: agonists of human MrgX1 receptor, primary screen, HEK293 cells, Fluo-4 calcium flux; AID 588627, 2011; B-score at 10 µM; Mas-related G-protein coupled receptor member X1 (Homo sapiens), Q96LB2; Fluo-4 calcium fluorescence, agonist mode; active compounds read high; 310,000 tested, 0.44% active;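 active means calcium response B-score plate-corrected fluorescence ratio at least 3 library SD, with starting fluorescence B-score inside 5 SD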
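Material: MrgX1-expressing HEK293 cells; input: 15,000 cells per well; doses: test compound given as first of three sequential additions; schedule: overnight plating before 1 h dye loading; technique: Fluo-4 NW calcium-flux fluorescence, kinetic read; evaluation: baseline-normalised fluorescence change ratio, B-scored; control set: plate-wise positive and negative controls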
The depositor's hits bear a star; i = inactive; . = no result given.

SMILES	MrgX1 allo act	RGS4 inh	MrgX1 antagonist	RGS4 act	MrgX1 agonist
CC1Nc2ncnc(N3CCc4ccccc4C3)c2N(Cc2ccc(Cl)cc2)C1=O (stereo unspecified)	i	i	i	i	i
COc1ccc(-c2csc(NC(=O)c3nc(-c4ccccc4)oc3C)n2)cc1	i	i	i	i	i
O=C(C[n+]1cccc(CNC(=O)c2ccc(OC(F)F)cc2)c1)Nc1cccc(C(F)(F)F)c1	i	i	i	i	i
CCOC(=O)C1CCN(C(=O)/C=C/c2ccc3c(c2)OCO3)CC1	i	i	i	i	i
CC(C)(O)C#Cc1ccc(CN2CCN(C3CCCCC3)C(CCO)C2)cc1 (stereo unspecified)	i	i	i	i	i
O=C(CSc1nc2ccccc2s1)NCc1cc([N+](=O)[O-])ccc1O	i	i	i	i	i
CCOC(=O)c1cc(-c2ccc(/C=C3/C(=O)N(c4ccc(C(=O)O)cc4)N=C3C)o2)ccc1Cl	i	i	i	-7.3*	i
COc1ccc(-c2csc(NC(=O)CSCc3c(C)noc3C)n2)c(OC)c1	i	i	i	i	i
COc1ccc(CN2C(=NC(=O)CCc3ccccc3)SC3CS(=O)(=O)CC32)cc1 (stereo unspecified)	i	i	i	i	i
C=CCN(CC=C)C(=S)NC(=O)/C=C/c1ccc(OC)cc1	8.9*	i	i	i	i
Cc1nnc(NC(=O)c2cc(S(=O)(=O)N3CCCCC3)ccc2Cl)s1	i	i	i	i	i
CCN1CCN(Cc2ccc(NC(=O)c3ccc(C)c(NC(=O)C(=O)c4c[nH]c5ccccc45)c3)cc2C(F)(F)F)CC1	i	i	i	-8.8*	i
CC(C)c1cn(C2OC(COC(=O)c3ccccc3)C(OC(=O)c3ccccc3)C2OC(=O)c2ccccc2)c(=O)[nH]c1=O (stereo unspecified)	i	i	i	i	i
CC(=O)NC(CC(=O)N1CCCC1)c1ccccc1 (stereo unspecified)	i	i	-5.3*	i	i
O=C1C2CC=CCC2C(=O)N1c1ccc(NCCc2ccc(O)cc2)c([N+](=O)[O-])c1 (stereo unspecified)	i	i	-5.2*	i	i
Cc1ccc(C(=O)O/N=C2\CC3CCC2(C)C3(C)C)cc1 (stereo unspecified)	6.6*	i	i	i	i
Cc1onc(-c2c(Cl)cccc2Cl)c1C(=O)N1CCc2ccccc21	i	i	i	-7.6*	i
O=C(Cc1cccs1)NNC(=S)NC(=O)c1ccc(F)c(F)c1	i	i	i	i	61*
CN(C)CCCN(C(=O)c1ccc(S(=O)(=O)N(C)C2CCCCC2)cc1)c1nc2ccc(Br)cc2s1	i	i	i	-8.7*	i
OC(CNC1CCCCC1)COCCOc1ccc(Br)cc1 (stereo unspecified)	i	i	-9.2*	i	i
Cc1cc(C)cc(NC(=S)N2CCC(NC(=O)c3ccco3)CC2)c1	i	i	i	i	i
CCNC(=S)Nc1ccc(Cl)c([N+](=O)[O-])c1	i	i	-5.8*	i	i
CC(Nc1cc(N2CCN(C(=O)C(C)(C)C)CC2)ccc1[N+](=O)[O-])c1ccccc1 (stereo unspecified)	i	i	i	i	i
COc1ccc(C(=O)/C=C/c2cccc(OCc3ccccc3)c2)cc1CSCC(=O)O	i	i	i	i	30*
N#Cc1c(-c2ccccc2Cl)cc(-c2ccccc2)nc1Br	i	i	i	-7.3*	i
CCOP(=O)(OCC)/C(C#N)=C/c1cc(OC)ccc1OC	i	i	i	i	i
COC(=O)C1CCCN1C(=O)C1CCCN1C(=O)CNC(=O)OCc1ccccc1 (stereo unspecified)	i	i	i	i	i
O=C(Nc1cccc(F)c1)/C(=C\c1cccnc1)NC(=O)c1cccs1	i	i	-5.5*	i	i
O=C(NCc1ccccc1)C1COc2ccccc2O1 (stereo unspecified)	i	i	i	i	i
Nc1c(C(=O)NCCc2ccc(Cl)cc2)sc2ccc(S(=O)(=O)N3CCCCC3)cc12	i	9*	i	i	i
